# TRPC4 act = TRPC4 (mouse) channel activation | HEK293 TRPC4beta/mu-opioid, Fluo4 calcium fluorescence; active compounds read high | B-score at 10 µM | 310,000 tested, 0.49% active | AID 2237;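 active = B-score above 5 SD of library B-scores, and initial fluorescence ratio not above library mean plus 5 SD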;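 also: positive B-score marks a calcium rise read as TRPC4 activation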
#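 Assay system: HEK293 stable line with TRPC4beta plus mu-opioid receptor; schedule: 45 min room-temperature Fluo4 loading, 110 s read; technique: kinetic Fluo4 calcium fluorescence; evaluation: integrated baseline-normalised fluorescence ratio, converted to per-well B score; controls: buffer (low) and maximal DAMGO (high)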
# TRPC4 potent = allosteric potentiators of mouse TRPC4 channel. HEK293 TRPC4beta/mu-opioid, DAMGO EC20, Fluo-4 Ca2+ flux; active compounds read high. B-score at 10 µM. 310,000 tested, 0.42% active;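 active = B-score of calcium response area above 5 SD of library B-scores, with initial fluorescence ratio within 5 SD of library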;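 also: B-score of integrated fluorescence ratio over time as area under calcium response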
# TRPC4 block = blocks the mouse TRPC4 cation channel; HEK293 TRPC4beta/mu-opioid, DAMGO-evoked Fluo4 calcium flux; active compounds read low; AID 2247; 300,000 tested, 0.39% active; B-score at 10 µM; Q9QUQ5;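 active = B-score over 3 SD under the library average, no early fluorescence shift, positive overall ratio signal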
#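 Assay system: TRPC4beta/mu-opioid receptor HEK293 cell line; compound dosing: single concentration per test compound; detection: Fluo4 Ca2+ flux fluorescence; evaluation: per-well B score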
# TRPC6 inh = mouse TRPC6 channel inhibition. 310,000 tested, 1.1% active. Q61143. B-score at 10 µM. HEK293-TRPC6, membrane potential dye, ACh-evoked depolarization; active compounds read low;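 active = B-score under library mean minus 3 SD, initial fluorescence not abnormally high, positive integrated signal ratio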;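 also: B-score derived from integrated fluorescence ratio over the kinetic read; more negative B-score means stronger inhibition of depolarization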
# Target sequence (Q61143 whole entry, looked up): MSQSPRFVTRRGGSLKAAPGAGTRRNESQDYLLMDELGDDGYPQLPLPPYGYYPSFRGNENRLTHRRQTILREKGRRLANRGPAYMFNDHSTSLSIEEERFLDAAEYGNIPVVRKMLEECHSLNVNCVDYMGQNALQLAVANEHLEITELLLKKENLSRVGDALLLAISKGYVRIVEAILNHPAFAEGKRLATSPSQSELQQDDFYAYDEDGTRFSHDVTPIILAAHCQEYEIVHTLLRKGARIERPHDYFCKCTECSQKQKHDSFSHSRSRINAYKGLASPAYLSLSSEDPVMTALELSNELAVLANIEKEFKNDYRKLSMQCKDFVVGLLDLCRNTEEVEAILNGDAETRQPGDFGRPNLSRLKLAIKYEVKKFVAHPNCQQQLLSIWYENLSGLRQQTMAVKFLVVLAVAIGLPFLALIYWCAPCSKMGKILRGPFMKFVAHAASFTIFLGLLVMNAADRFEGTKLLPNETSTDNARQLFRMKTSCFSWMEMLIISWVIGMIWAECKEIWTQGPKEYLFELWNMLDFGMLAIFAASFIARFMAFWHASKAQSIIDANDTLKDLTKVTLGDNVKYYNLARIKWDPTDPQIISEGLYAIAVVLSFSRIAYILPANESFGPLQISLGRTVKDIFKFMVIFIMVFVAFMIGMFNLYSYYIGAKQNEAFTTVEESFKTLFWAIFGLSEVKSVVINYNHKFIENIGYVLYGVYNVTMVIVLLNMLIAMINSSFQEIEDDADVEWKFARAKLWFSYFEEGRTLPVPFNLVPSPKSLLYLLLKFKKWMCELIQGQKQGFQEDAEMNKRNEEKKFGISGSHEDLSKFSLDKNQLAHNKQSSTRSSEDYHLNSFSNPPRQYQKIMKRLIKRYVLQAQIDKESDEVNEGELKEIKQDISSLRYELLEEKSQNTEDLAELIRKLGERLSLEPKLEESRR
# TRPC6 act = activates the mouse TRPC6 cation channel; 310,000 tested, 0.13% active; HEK293-TRPC6 membrane potential dye fluorescence; active compounds read high; B-score at 10 µM; Q61143; AID 2550;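 active = B-score of the integrated fluorescence ratio above library mean plus 3 SD, and starting fluorescence ratio within library mean plus 5 SD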;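 also: higher score means more depolarization so channel activation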
# The depositor's hits bear a star; i = inactive. Compounds with a hit are over-represented: about 2.3% of the library has one in this group of screens.
SMILES,TRPC4 act,TRPC4 potent,TRPC4 block,TRPC6 inh,TRPC6 act
CC(=O)Nc1cccc(C(=O)NCC2(N3CCCCC3)CCCCC2)c1,i,i,-6*,i,i
Cc1ccc(C(=O)NCc2ccccn2)cc1Cl,i,10*,i,i,i
COc1cc(C=O)ccc1OC(=O)c1ccncc1,i,i,i,i,i
Cc1cccc(NC(=O)c2ccc3c(c2)C(=O)N(c2ccccc2C)C3=O)n1,i,i,i,i,i
COc1ccc(CCn2c(=N)c(C(=O)NCCN3CCOCC3)cc3c(=O)n4cccc(C)c4nc32)cc1OC,i,i,i,i,i
COc1ccc(CCN(C)C(=O)C2CCCN(C3CCN(Cc4ccccc4)CC3)C2)cc1OC (stereo not given),131*,i,i,i,i
Oc1c(Cl)cc(Cl)cc1Sc1cc(Cl)cc(Cl)c1O,86*,i,i,-8.4*,i
COc1cc(/C=N/Nc2nc3ccccc3[nH]2)ccc1O,i,i,i,i,i
CN1CCN(c2ccc(S(=O)(=O)N3CCCCC3)cc2NC(=O)CSCc2ccccc2)CC1,i,i,i,i,i
COc1ccc(C(CNc2ccc(C(F)(F)F)cn2)N(C)C)cc1OC (stereo not given),i,i,-6*,i,i
O=C(CCN1CCN(Cc2ccccc2)CC1)Nc1cccc(Br)c1,i,20*,i,i,i
CCCN(CC(=O)Nc1ccc(F)c(F)c1F)C(=O)CCc1nc2ccccc2c(=O)[nH]1,i,i,i,i,i
COC(=O)c1sccc1NC(=S)N1CCN(c2cc(C)ccc2C)CC1,i,i,i,i,i
COc1ccccc1C1CCN(c2cc(O)ccc2[N+](=O)[O-])CC1,i,13*,-5*,i,i
COc1ccc(C(CNCC(O)COc2c(C)ccc(C)c2C)N(C)C)cc1 (stereo not given),68*,i,i,i,i
O=C(Nc1ccc(NC(=O)c2cccnc2Cl)cc1)c1cccc(Cl)c1,i,i,i,i,i
CCOCCCNC(=O)C1(O)c2cc(Br)ccc2NC(=O)N1c1ccc(OCC)cc1 (stereo not given),i,i,i,i,i
CC(=O)N1CCOc2ccc(S(=O)(=O)N(C)c3ccc(C)cc3)cc21,i,i,i,i,i
Cc1cc(C)n(C(=O)CNC(=O)c2cccc(Cl)c2)n1,i,i,i,i,i
COc1cc2ccccc2cc1C(=O)NCC(c1cccs1)N(C)C (stereo not given),179*,i,i,i,i
O=C(c1ccc(COc2ccccc2Br)cc1)N1CCCCCC1,i,12*,i,i,i
Cc1nc(NC(=O)c2ccc(Br)o2)ccc1Br,i,i,i,i,i
CCCS(=O)(=O)Nc1ccc2cn[nH]c2c1,i,i,i,i,i
Cc1ccccc1-n1nnnc1SCC(=O)Nc1ccc(N2CCN(C)CC2)cc1,i,i,i,i,i
CN(C)C(CNC(=O)c1cc(Br)ccc1Cl)c1ccco1 (stereo not given),i,i,i,i,i
SMILES,TRPC4 act,TRPC4 potent,TRPC4 block,TRPC6 inh,TRPC6 act
OCC1(Cc2ccccc2)CCCN(Cc2cnn(-c3ccccc3)c2)C1 (stereo not given),i,i,-7*,i,i
Cc1csc(NC(=O)C(NC(=O)c2ccccc2F)C(C)C)n1 (stereo not given),i,i,i,i,i
Cn1cccc1-c1nc2ccccc2n1Cc1ccccc1,i,i,-5*,i,i
CCCCN(CC)CCCNC(=O)Cn1nc(Cc2ccncc2)c2ccccc2c1=O,133*,i,i,i,i
CCOC(=O)c1sc2nc(C)nc(NCCc3ccccn3)c2c1C,i,i,i,i,i
Cc1noc(/C=C/c2cccs2)c1S(=O)(=O)N1CCC(C(=O)NCCCN2CCCC(C)C2)CC1 (stereo not given),i,10*,i,i,i
O=C(Cn1cnc([N+](=O)[O-])n1)N/N=C/c1cc(Cl)ccc1O,i,i,i,i,i
CC(=O)Nc1ccc(CN2CCCC(C(=O)c3ccc(C(F)(F)F)cc3)C2)cc1 (stereo not given),234*,i,i,i,i
Cc1ccccc1Nc1nc(NCc2ccco2)c2ccccc2n1,49*,i,-9*,-5.8*,i
CCN1CCN(c2ccc(S(=O)(=O)N3CCCCC3)cc2NC(=O)c2cccc(Cl)c2)CC1,45*,18*,i,i,i
CCNC(=S)N1CCC(C(O)(c2ccccc2)c2ccccc2)CC1,100*,i,-6*,i,i
COc1cccc(NC(=O)CN(C)C(=O)c2cc(-c3cccc(Br)c3)nc3ccccc23)c1,i,i,i,i,i
Cn1ncc(C#N)c1/N=C/N(Cc1ccccc1)Cc1ccccc1,i,16*,i,i,i
Cc1ccc(Cl)cc1NC(=O)CNCC(c1ccccc1)N(C)C (stereo not given),118*,i,i,i,i
Cn1c(=O)c2c(nc(N3CCOCC3)n2CC(=O)C23CC4CC(CC(C4)C2)C3)n(C)c1=O,i,i,i,i,i
Cc1cccc(OCCCCCn2ccnc2)c1,i,14*,i,i,i
CCCN(CCC)CCCNC(=S)Nc1ccc2nc(N3CCN(CC)CC3)cc(C)c2c1,i,i,i,i,i
O=[N+]([O-])c1ccc(CN2CCN(c3nc4ccccc4s3)CC2)cc1,i,19*,i,i,i
O=C(O)c1ccccc1C(=O)c1cccc2ccccc12,i,i,i,i,i
CCn1c(=O)cc(OCC(=O)NCc2cccs2)c2ccccc21,i,i,i,i,i
O=C(NC1CCCC1)c1sc(=S)n2c1[nH]c(=O)c1ccccc12,83*,i,i,i,i
O=C1CSC(=Nc2ccc(Cl)cc2)N1Cc1ccco1,i,i,i,i,i
COc1ccc(N(C)S(=O)(=O)c2cccc(C(=O)NCC(c3cccs3)N(C)C)c2)cc1 (stereo not given),i,i,-6*,i,i
COCCNC(=O)c1ccc2c(c1)C(=O)c1ccccc1-2,i,i,i,i,i
CCOC(=O)C1CCN(C(=O)c2ccc3c(c2)C(=O)N(c2ccccc2C)C3=O)CC1,i,i,i,i,i
